According to ChEMBL document CHEMBL3813621, “Structure-Activity Relationship Studies of Isomeric 2,4-Diaminoquinazolines on β-Amyloid Aggregation Kinetics” (ACS Med Chem Lett, 2016):
Calls of active or inactive are those of the source. The rule behind the calls is not given here.

Experiments:
[1] = target: T1, Amyloid-beta precursor protein (Homo sapiens, UniProt P05067); test: Inhibition of self-induced amyloid beta 40 (unknown origin) aggregation measured for 24 hrs by thioflavin T-based fluorescence spectroscopic analysis
[2] = target: T1, Amyloid-beta precursor protein; test: Inhibition of self-induced amyloid beta 42 (unknown origin) aggregation measured for 24 hrs by thioflavin T-based fluorescence spectroscopic analysis
[3] = target: T1, Amyloid-beta precursor protein; test: Inhibition of amyloid beta 42 (unknown origin) aggregation assessed as time at which fluorescence intensity reaches the midpoint between pre and post aggregation baseline growth phase at 25 uM measured for 24 hrs by thioflavin T-based fluorescence spectroscopic analysis
In short: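 Aβ42 at 5 μM with compound at 25 μM in phosphate buffer pH 7.4, 37 °C, followed 24 h by ThT fluorescence (ex 440/em 490 nm). t50 taken as the time at which fluorescence reaches the midpoint between pre- and postaggregation baselines of the growth phase. Three independent experiments in triplicate.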

[4] = target: T1, Amyloid-beta precursor protein; test: Inhibition of nucleation-dependent amyloid beta 40 (unknown origin) aggregation at 1 to 25 uM measured for 24 hrs by thioflavin T-based fluorescence spectroscopic analysis
In short: (§1)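 Aβ peptide at 5 μM incubated with test compound (1, 5 or 25 μM) in phosphate buffer pH 7.4 at 37 °C for 24 h; aggregation monitored by ThT fluorescence (excitation 440 nm, emission 490 nm). IC50 calculated from ThT signal; mean of triplicate readings from three independent experiments.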

[5] = target: T1, Amyloid-beta precursor protein; test: Inhibition of amyloid beta 42 (unknown origin) aggregation at 25 uM after 24 hrs by transmission electron microscopy
In short: (§2)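 Aβ40 or Aβ42 at 25 μM, alone or with 25 μM compound, incubated 24 h at 37 °C in phosphate buffer pH 7.4; fibril and aggregate morphology then imaged by transmission electron microscopy.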

[6] = target: T1, Amyloid-beta precursor protein; test: Inhibition of amyloid beta 40 (unknown origin) aggregation at 25 uM after 24 hrs by transmission electron microscopy; in short: as §2
[7] = target: T1, Amyloid-beta precursor protein; test: Potency index, ratio of curcumin IC50 for amyloid beta 40 (unknown origin) aggregation to compound IC50 for amyloid beta 40 (unknown origin) aggregation
[8] = target: T1, Amyloid-beta precursor protein; test: Potency index, ratio of curcumin IC50 for amyloid beta 42 (unknown origin) aggregation to compound IC50 for amyloid beta 42 (unknown origin) aggregation
[9] = target: T1, Amyloid-beta precursor protein; test: Induction of self-induced amyloid beta 40 (unknown origin) aggregation measured for 24 hrs by thioflavin T-based fluorescence spectroscopic analysis; in short: as §1
[10] = target: T1, Amyloid-beta precursor protein; test: Induction of self-induced amyloid beta 42 (unknown origin) aggregation measured for 24 hrs by thioflavin T-based fluorescence spectroscopic analysis; in short: as §1

T1 sequence (P05067 whole entry): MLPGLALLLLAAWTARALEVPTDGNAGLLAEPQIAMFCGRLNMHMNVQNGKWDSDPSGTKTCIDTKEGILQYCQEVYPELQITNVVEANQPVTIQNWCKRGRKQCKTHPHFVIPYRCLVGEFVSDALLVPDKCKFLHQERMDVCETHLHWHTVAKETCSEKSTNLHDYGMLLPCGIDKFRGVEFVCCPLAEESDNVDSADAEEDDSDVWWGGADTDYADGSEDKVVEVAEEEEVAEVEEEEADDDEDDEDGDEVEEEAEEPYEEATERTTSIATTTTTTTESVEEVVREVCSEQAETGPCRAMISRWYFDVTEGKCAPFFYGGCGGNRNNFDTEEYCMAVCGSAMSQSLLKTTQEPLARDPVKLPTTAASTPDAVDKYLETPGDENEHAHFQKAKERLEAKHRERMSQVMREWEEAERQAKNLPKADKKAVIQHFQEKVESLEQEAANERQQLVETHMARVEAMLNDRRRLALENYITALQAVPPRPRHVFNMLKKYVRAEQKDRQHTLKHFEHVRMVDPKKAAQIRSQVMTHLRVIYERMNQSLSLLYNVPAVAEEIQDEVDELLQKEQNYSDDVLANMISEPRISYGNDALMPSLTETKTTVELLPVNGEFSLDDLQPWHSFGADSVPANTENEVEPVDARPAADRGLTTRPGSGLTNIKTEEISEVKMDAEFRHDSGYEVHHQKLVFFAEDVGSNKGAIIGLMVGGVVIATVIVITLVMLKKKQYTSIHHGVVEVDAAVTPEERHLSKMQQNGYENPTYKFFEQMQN

In the case of `Nc1nc(NCCc2ccccc2)c2ccccc2n1`, the IC50 [1] is reported as 7.8 µM and the IC50 ([2]; read-out: IC50) is reported as > 25 µM.
`Nc1nc(NCC2CCCCC2)c2ccccc2n1` was tested, and the IC50 [1] was 13.6 µM and the IC50 ([2]; read-out: IC50) was > 25 µM.
For `Cc1cccc(CNc2nc(N)c3ccccc3n2)c1`, the IC50 [1] was > 25 µM and the IC50 ([2]; read-out: IC50) was > 25 µM.
`Nc1nc(NCc2cccc(Br)c2)c2ccccc2n1` was tested, and the TIME [3] was 2.6 h, the inhibition [4] was “Active” and the IC50 [1] was 0.58 µM. For the same compound, the IC50 ([2]; read-out: IC50) was 22.3 µM.
With `COc1cccc(CNc2nc(N)nc3ccccc23)c1` the IC50 [1] was 20.6 µM and the IC50 [2] was “Not Active”.
With `Cc1ccc(CNc2nc(N)nc3ccccc23)cc1` the IC50 [1] was 3.9 µM and the IC50 ([2]; read-out: IC50) was > 25 µM.
With `COc1ccc(CNc2nc(N)c3ccccc3n2)cc1` the IC50 [1] was 6.8 µM and the IC50 ([2]; read-out: IC50) was > 25 µM.
Compound `Nc1nc(NCc2cccc(Cl)c2)nc2ccccc12` has an IC50 [1] of 5.9 µM and an IC50 ([2]; read-out: IC50) of 13.4 µM.
Work on `O=S(=O)(O)c1cc(S(=O)(=O)O)c2c(/N=N/c3ccccc3)c(O)ccc2c1` [ORANGE G SODIUM] yielded an IC50 [1] of 3 µM and an IC50 ([2]; read-out: IC50) of 8.7 µM.
In the case of `CC(C)Nc1nc(N)nc2ccccc12`, the IC50 [1] is reported as 10.2 µM and the IC50 [2] is reported as “Not Active”.
`Cc1ccc(CNc2nc(N)c3ccccc3n2)cc1` gave an IC50 [1] of 13.1 µM and an IC50 ([2]; read-out: IC50) of 22.5 µM.
For `Nc1nc(NCc2cccc(F)c2)c2ccccc2n1`, the IC50 [1] was 2.8 µM and the IC50 ([2]; read-out: IC50) was > 25 µM.
`Nc1nc(NCc2cccc(Br)c2)nc2ccccc12` was tested, and the TIME [3] was 6 h, the IC50 [1] was 1.5 µM and the inhibition [1] was “Dose-dependent effect”. The inhibition [2] was “Dose-dependent effect” and the IC50 ([2]; read-out: IC50) was 2.7 µM.
In the case of `Nc1nc(NCc2ccc(F)cc2)nc2ccccc12`, the IC50 [1] is reported as > 25 µM and the IC50 ([2]; read-out: IC50) is reported as > 25 µM.
`Nc1nc(NCc2ccccc2)c2ccccc2n1` was tested, and the IC50 [1] was 4.8 µM and the IC50 ([2]; read-out: IC50) was > 25 µM.
`Nc1nc(NCc2ccccc2)nc2ccccc12` gave an IC50 [1] of 2.2 µM and an IC50 ([2]; read-out: IC50) of 8.4 µM.
With `Nc1nc(NCc2ccc(Br)cc2)c2ccccc2n1` the TIME [3] was 3.5 h, the inhibition [5] was “Active” and the inhibition [4] was “Active”. The inhibition [6] was “Active”, the IC50 [1] was 0.08 µM and the Ratio IC50 [7] was 18. It also gave an IC50 ([2]; read-out: IC50) of 14.8 µM.
`CCCNc1nc(N)c2ccccc2n1` was tested, and the IC50 [1] was > 25 µM and the IC50 ([2]; read-out: IC50) was > 25 µM.
With `Nc1nc(NCc2ccc(Br)cc2)nc2ccccc12` the Ratio IC50 [8] was 1.8, the inhibition [3] was “Active” and the inhibition [5] was “Active”. The inhibition [6] was “Active”, the IC50 [1] was 1.7 µM and the inhibition [1] was “Dose-dependent effect”. The inhibition [2] was “Dose-dependent effect” and the IC50 ([2]; read-out: IC50) was 1.7 µM.
`Nc1nc(NCCc2ccccc2)nc2ccccc12` was tested, and the IC50 [1] was 14.9 µM and the IC50 ([2]; read-out: IC50) was > 25 µM.
`COc1ccc(CNc2nc(N)nc3ccccc23)cc1` was tested, and the IC50 [1] was 1.1 µM and the IC50 ([2]; read-out: IC50) was > 25 µM.
`Nc1nc(NCc2cccc(C(F)(F)F)c2)c2ccccc2n1` gave an IC50 [1] of 3.5 µM and an IC50 ([2]; read-out: IC50) of 21 µM.
In the case of `Nc1nc(NCc2cccc(Cl)c2)c2ccccc2n1`, the IC50 [1] is reported as 1.9 µM and the IC50 ([2]; read-out: IC50) is reported as > 25 µM.
With `Nc1nc(NCc2ccc(C(F)(F)F)cc2)c2ccccc2n1` the IC50 [1] was 1.9 µM and the IC50 ([2]; read-out: IC50) was > 25 µM.
In the case of `Nc1nc(NCc2ccc(F)cc2)c2ccccc2n1`, the IC50 [1] is reported as 3.1 µM and the IC50 ([2]; read-out: IC50) is reported as > 25 µM.
In the case of `CC(C)Nc1nc(N)c2ccccc2n1`, the IC50 [1] is reported as > 25 µM and the IC50 ([2]; read-out: IC50) is reported as > 25 µM.
With `Nc1nc(N)c2ccccc2n1` the Activity [9] was “Active” and the Activity [10] was “Active”.
`Nc1nc(NCc2ccc(C(F)(F)F)cc2)nc2ccccc12` was tested, and the IC50 [1] was 2.3 µM and the IC50 ([2]; read-out: IC50) was 5.3 µM.
`CCCNc1nc(N)nc2ccccc12` was tested, and the IC50 [1] was 14.9 µM and the IC50 [2] was “Not Active”.
In the case of `Nc1nc(NCc2ccc(Cl)cc2)c2ccccc2n1`, the IC50 [1] is reported as 0.62 µM, the Ratio IC50 [7] is reported as 2.4 and the IC50 ([2]; read-out: IC50) is reported as > 25 µM.
With `Nc1nc(NCc2cccc(C(F)(F)F)c2)nc2ccccc12` the IC50 [1] was 12.5 µM and the IC50 ([2]; read-out: IC50) was 13.8 µM.
`Nc1nc(NCc2cccc(F)c2)nc2ccccc12` showed an IC50 [1] of 11.3 µM and an IC50 ([2]; read-out: IC50) of 14.7 µM.
In the case of `Cc1cccc(CNc2nc(N)nc3ccccc23)c1`, the IC50 [1] is reported as 3.6 µM and the IC50 ([2]; read-out: IC50) is reported as > 25 µM.
`Nc1nc(NCC2CCCCC2)nc2ccccc12` was tested, and the IC50 [1] was > 25 µM and the IC50 ([2]; read-out: IC50) was > 25 µM.
`COc1cccc(CNc2nc(N)c3ccccc3n2)c1` was tested, and the IC50 [1] was > 25 µM and the IC50 ([2]; read-out: IC50) was > 25 µM.
`Nc1nc(NCc2ccc(Cl)cc2)nc2ccccc12` was tested, and the IC50 [1] was 0.93 µM and the IC50 ([2]; read-out: IC50) was 8.1 µM.
